Test results taken from ChEMBL document CHEMBL1157626, “A concise synthesis of 1,4-dihydro-[1,4]diazepine-5,7-dione, a novel 7-TM receptor ligand core structure with melanocortin receptor agonist activity” (Bioorg Med Chem, 2010).
Active and inactive are the calls of the source. The calls are words filed in the database; no cut-off is given here.

Key:
[1] = molecular target: T1, Melanocyte-stimulating hormone receptor (Homo sapiens, UniProt Q01726); test: Agonist activity at human MC1R expressed in CHO cells after 4 hrs by luciferase reporter gene assay; assay type: functional, cell-based
How it was run: (§1)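 CHO-6xCRE-luc+ cells expressing the human receptor, plated at 4000 cells/well in DMEM/F12 with 10% FBS 48 h before assay. Switched to serum-free medium 16 h before compound addition, then incubated 4 h at 37 °C. Luciferase read after 10 min dark adaptation. Activity expressed as % of fold stimulation by 1 × 10^-7 M NDP-aMSH (duplicate control wells).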
Target sequence in this assay (Q01726 whole entry): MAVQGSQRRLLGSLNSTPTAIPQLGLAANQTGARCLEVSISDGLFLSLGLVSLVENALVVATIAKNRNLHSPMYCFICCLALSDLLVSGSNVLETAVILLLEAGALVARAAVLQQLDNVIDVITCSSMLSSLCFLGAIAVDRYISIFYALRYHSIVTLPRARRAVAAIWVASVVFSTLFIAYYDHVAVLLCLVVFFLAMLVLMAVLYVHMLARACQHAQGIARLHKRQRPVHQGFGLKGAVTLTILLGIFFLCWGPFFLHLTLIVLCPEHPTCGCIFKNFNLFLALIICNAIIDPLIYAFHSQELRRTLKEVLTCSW

[2] = molecular target: T2, Melanocortin receptor 4 (Homo sapiens, UniProt P32245); test: Agonist activity at human MC4R expressed in CHO cells after 4 hrs by luciferase reporter gene assay; assay type: functional, cell-based; how it was run: as §1
T2 sequence (P32245 whole entry): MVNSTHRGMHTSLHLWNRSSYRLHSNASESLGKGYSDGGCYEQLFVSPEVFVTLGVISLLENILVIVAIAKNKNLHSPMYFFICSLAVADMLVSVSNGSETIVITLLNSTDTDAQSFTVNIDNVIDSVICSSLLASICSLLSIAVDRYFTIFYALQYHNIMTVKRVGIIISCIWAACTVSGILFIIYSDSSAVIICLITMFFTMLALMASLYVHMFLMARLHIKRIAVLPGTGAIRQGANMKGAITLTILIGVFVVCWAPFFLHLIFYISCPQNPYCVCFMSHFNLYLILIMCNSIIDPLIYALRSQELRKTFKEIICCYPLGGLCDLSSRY

[3] = molecular target: T1, Melanocyte-stimulating hormone receptor; test: Agonist activity at human MC1R expressed in CHO cells after 4 hrs by luciferase reporter gene assay relative to alpha-melanocyte stimulating hormone; assay type: functional, cell-based; parameters: concentration or dose not given beside the values; how it was run: as §1
Target sequence in this assay (Q01726 whole entry, looked up): as the sequence (Q01726 whole entry) above

[4] = molecular target: T2, Melanocortin receptor 4; test: Agonist activity at human MC4R expressed in CHO cells after 4 hrs by luciferase reporter gene assay relative to alpha-melanocyte stimulating hormone; assay type: functional, cell-based; how it was run: as §1
[5] = molecular target: T2, Melanocortin receptor 4; test: Agonist activity at human MC4R expressed in CHO cells at 10 uM after 4 hrs by luciferase reporter gene assay relative to alpha-melanocyte stimulating hormone; assay type: functional, cell-based; how it was run: as §1
[6] = molecular target: T1, Melanocyte-stimulating hormone receptor; test: Agonist activity at human MC1R expressed in CHO cells at 10 uM after 4 hrs by luciferase reporter gene assay relative to alpha-melanocyte stimulating hormone; assay type: functional, cell-based; how it was run: as §1
Target sequence in this assay (Q01726 whole entry, looked up): as the sequence (Q01726 whole entry) above

[7] = test system: Rattus norvegicus; test: Anorexigenic activity in lean Sprague-Dawley rat assessed as suppression of peptide YY-induced food intake at 100 pmol, icv administered 15 mins before peptide YY challenge measured for 3 hrs in presence of MC4R antagonist SHU9119; assay type: functional, organism-based
How it was run: (§2)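 Lean Sprague-Dawley rats (~400 g) with third-ventricle cannulae. Saline or 1 nmol SHU9119 given ICV 30 min before vehicle (2% DMSO/saline) or test compound ICV. 0.23 nmol PYY given ICV 15 min later. Powdered chow intake logged every half hour for 3 h. N = 7–8 per group.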

[8] = test system: Rattus norvegicus; test: Anorexigenic activity in lean Sprague-Dawley rat assessed as suppression of peptide YY-induced food intake at 100 pmol, icv administered 15 mins before peptide YY challenge measured for 3 hrs; assay type: functional, organism-based; how it was run: as §2
[9] = organism: Homo sapiens; test: Selectivity for human MC1R over human MC4R

SMILES	EC50 ([1]; read-out: pEC50 (converted)) [nM]	EC50 ([2]; read-out: pEC50 (converted)) [nM]	Activity [3] [%]	Activity [4]	Efficacy [5] [%]	EC50 ([2]; read-out: EC50) [nM]	other results
O=C1C(Cc2n[nH]c3ccccc23)C(=O)N(c2ccccc2)C=CN1CC(=O)N1CCCCc2ccccc21 (racemic)	–	324	61	17	–	–	–
O=C1[C@H](Cc2n[nH]c3ccccc23)C(=O)N(c2ccccc2)C=CN1CC(=O)N1CCCCc2ccccc21	61.7	794	76	20	–	–	–
COc1ccc(N(C(=O)CN2C=CN(c3ccccc3)C(=O)C(Cc3nn(C)c4ccccc34)C2=O)C(C)C)cc1 (racemic)	–	–	–	–	5	> 30000	Efficacy [6]: 6%; EC50 ([1]; read-out: EC50): > 30000 nM
COc1ccc(N(C(=O)CN2C=CN(c3cccnc3)C(=O)C(Cc3n[nH]c4ccccc34)C2=O)C(C)C)cc1 (racemic)	178	2880	60	31	–	–	–
COc1ccc(N(C(=O)CN2C=CN(c3ccccc3)C(=O)C(Cc3cc[nH]n3)(Cc3n[nH]c4ccccc34)C2=O)C(C)C)cc1 (racemic)	398	1050	30	16	–	–	–
COc1ccc(N(C(=O)CN2C=CN(c3ccccc3)C(=O)C(Cc3n[nH]c4ccccc34)C2=O)C(C)C)cc1 (racemic)	–	708	68	45	–	–	inhibition [7]: inactive; inhibition [8]: Active
CC(C)N(C(=O)CN1C=CN(c2ccccc2)C(=O)C(Cc2n[nH]c3cc(F)ccc23)C1=O)c1ccc(F)cc1 (racemic)	–	178	53	19	–	–	–
COC1(Cc2n[nH]c3ccccc23)C(=O)N(CC(=O)N(c2ccc(F)cc2)C(C)C)C=CN(c2ccccc2)C1=O (racemic)	2950	44.7	33	52	–	–	–
O=C1[C@@H](Cc2n[nH]c3ccccc23)C(=O)N(c2ccccc2)C=CN1CC(=O)N1CCCCc2ccccc21	1.58	100	86	27	–	–	–
CC(C)N(C(=O)CN1C=CN(c2ccccc2)C(=O)[C@@H](Cc2n[nH]c3cc(F)ccc23)C1=O)c1ccccc1	–	–	–	–	0	> 30000	Efficacy [6]: 2%; EC50 ([1]; read-out: EC50): > 30000 nM
CC(C)N(C(=O)CN1C=CN(c2ccccc2)C(=O)C(Cc2n[nH]c3ccccc23)C1=O)c1ccc(N2CCOCC2)cc1 (racemic)	832	–	22	–	3	> 30000	–
COc1ccc(N(C(=O)CN2C=CN(C3CCCCC3)C(=O)C(Cc3n[nH]c4ccccc34)C2=O)C(C)C)cc1 (racemic)	–	–	–	–	19	> 30000	Efficacy [6]: 25%; EC50 ([1]; read-out: EC50): > 30000 nM
O=C1C(Cc2n[nH]c3cc(F)ccc23)C(=O)N(c2ccccc2)C=CN1CC(=O)N1CCCCc2ccccc21 (racemic)	–	437	61	16	–	–	Selectivity ratio [9]: > 100
O=C(CN1C=CN(c2ccccc2)C(=O)C(Cc2n[nH]c3ccccc23)C1=O)CP(=O)(O)Oc1ccccc1 (racemic)	–	–	–	–	4	> 30000	Efficacy [6]: 3%; EC50 ([1]; read-out: EC50): > 30000 nM
CC(C)N(C(=O)CN1C=CN(c2ccccc2)C(=O)C(Cc2n[nH]c3ccccc23)C1=O)c1ccc(O)cc1 (single isomer, unassigned; form 1) [listing 2 of 2 here]	–	1000	–	–	–	–	–
CC(C)N(C(=O)CN1C=CN(c2ccccc2)C(=O)C(Cc2n[nH]c3ccccc23)C1=O)c1ccccc1 (racemic)	708	3240	42	22	–	–	–
O=C(CN1C=CN(c2ccccc2)C(=O)C(Cc2n[nH]c3ccccc23)C1=O)CP(=O)(Oc1ccccc1)Oc1ccccc1 (racemic)	–	–	–	–	5	> 30000	Efficacy [6]: 1%; EC50 ([1]; read-out: EC50): > 30000 nM

Continued, in another order:

EC50 ([1]; read-out: pEC50 (converted)) [nM]	EC50 ([2]; read-out: pEC50 (converted)) [nM]	Activity [3] [%]	Activity [4]	Efficacy [5] [%]	EC50 ([2]; read-out: EC50) [nM]	SMILES	other results
550	1000	–	–	–	–	CC(C)N(C(=O)CN1C=CN(c2ccccc2)C(=O)C(Cc2n[nH]c3ccccc23)C1=O)c1ccc(O)cc1 (racemic) [listing 1 of 2 here]	–
–	–	54	30	–	–	CC(C)N(C(=O)CN1C=CN(c2ccccc2)C(=O)C(Cc2n[nH]c3ccccc23)C1=O)c1ccc(O)cc1 (racemic) [listing 2 of 2 here]	–
–	151	91	78	–	–	CC(C)N(C(=O)CN1C=CN(c2ccccc2)C(=O)C(Cc2n[nH]c3ccccc23)C1=O)c1ccc(OC(F)(F)F)cc1 (racemic)	–
–	–	–	–	3	> 30000	CC(C)N(C(=O)CN1C=CN(c2ccccc2)C(=O)[C@@H](Cc2n[nH]c3ccccc23)C1=O)c1ccccc1	Efficacy [6]: 9%; EC50 ([1]; read-out: EC50): > 30000 nM
3720	–	62	–	5	> 30000	CC(C)N(C(=O)CN1C=CN(C)C(=O)C(Cc2n[nH]c3cc(F)ccc23)C1=O)c1ccc(F)cc1 (racemic)	–
794	–	59	–	6	> 30000	COc1ccc(N(C(=O)CN2C=CN(Cc3ccccc3)C(=O)C(Cc3n[nH]c4ccccc34)C2=O)C(C)C)cc1 (racemic)	–
12.6	661	65	31	–	–	COc1ccc(N(C(=O)CN2C=CN(c3cccnc3)C(=O)C(Cc3n[nH]c4cc(F)ccc34)C2=O)C(C)C)cc1 (racemic)	–
–	–	16	–	5	–	CC(C)N(C(=O)CN1C=CN(c2ccccc2)C(=O)C(Cc2n[nH]c3ccccc23)C1=O)c1ccc(O)cc1 (single isomer, unassigned; form 2) [listing 1 of 2 here]	–
–	–	79	44	–	–	CC(C)N(C(=O)CN1C=CN(c2ccccc2)C(=O)C(Cc2n[nH]c3ccccc23)C1=O)c1ccc(O)cc1 (single isomer, unassigned; form 1) [listing 1 of 2 here]	–
1550	–	–	–	14	> 30000	COc1ccc(N(C(=O)CN2C=CN(c3ccccc3)C(=O)[C@@H](Cc3n[nH]c4ccccc34)C2=O)C(C)C)cc1	–
52.5	–	–	–	–	> 30000	CC(C)N(C(=O)CN1C=CN(c2ccccc2)C(=O)C(Cc2n[nH]c3ccccc23)C1=O)c1ccc(O)cc1 (single isomer, unassigned; form 2) [listing 2 of 2 here]	–
295	1070	54	26	–	–	CC(C)N(C(=O)CN1C=CN(c2ccccc2)C(=O)[C@H](Cc2n[nH]c3ccccc23)C1=O)c1ccccc1	–
–	–	–	–	5	> 30000	CCn1nc(CC2C(=O)N(CC(=O)N(c3ccc(OC)cc3)C(C)C)C=CN(c3ccccc3)C2=O)c2ccccc21 (racemic)	Efficacy [6]: 2%; EC50 ([1]; read-out: EC50): > 30000 nM
186	537	51	19	–	–	CC(C)N(C(=O)CN1C=CN(c2ccccc2)C(=O)C(Cc2n[nH]c3cc(F)ccc23)C1=O)c1ccccc1 (racemic)	–
–	282	54	22	–	–	CC(C)N(C(=O)CN1C=CN(c2ccccc2)C(=O)C(Cc2n[nH]c3ccccc23)C1=O)c1ccc(F)cc1 (racemic)	–
35.5	1260	79	23	–	–	CC(C)N(C(=O)CN1C=CN(c2ccccc2)C(=O)[C@H](Cc2n[nH]c3cc(F)ccc23)C1=O)c1ccccc1	–
–	355	83	39	–	–	COc1ccc(N(C(=O)CN2C=CN(c3ccccc3)C(=O)C(Cc3n[nH]c4cc(F)ccc34)C2=O)C(C)C)cc1 (racemic)	–
–	–	–	–	0	> 30000	COc1ccc(N(C(=O)CN2C=CN(C3CCCCC3)C(=O)C(Cc3ccccc3)C2=O)C(C)C)cc1 (racemic)	Efficacy [6]: 0%; EC50 ([1]; read-out: EC50): > 30000 nM
1380	166	58	74	–	–	COc1ccc(N(C(=O)CN2C=CN(c3ccccc3)C(=O)C(Cc3n[nH]c4ccccc34)(OC)C2=O)C(C)C)cc1 (racemic)	–
